Results as given in ChEMBL document CHEMBL3352256 (J Med Chem, 2014).

Key:
[1] = system: Human T-cell leukemia virus type I; assay: Inhibition of HTLV-1 protease at 40 uM using (RE(Edans)TKVLVVQPK(Dabsyl)R) substrate by fluorescence-based assay
In short: (§1)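 HTLV-1 PR (aspartic protease, homodimer) activity was measured in a fluorescence-based assay. Inhibitors were tested at 80, 40 and 8 μM, and the read-out was percent inhibition. A percentage efficiency index (PEI) was then calculated from the percent inhibition value and the molecular weight.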

[2] = system: Human T-cell leukemia virus type I; assay: Inhibition of HTLV-1 protease at 8 uM using (RE(Edans)TKVLVVQPK(Dabsyl)R) substrate by fluorescence-based assay; in short: as §1
[3] = system: Human T-cell leukemia virus type I; assay: Inhibition of HTLV-1 protease at 80 uM using (RE(Edans)TKVLVVQPK(Dabsyl)R) substrate by fluorescence-based assay; in short: as §1
[4] = Inhibition of HTLV-1 protease; design: species or system Human T-cell leukemia virus type I

Structure (SMILES) | Ki [4] | inhibition [1] | inhibition [2] | inhibition [3]
CC(C)(C)NC(=O)[C@@H]1CNCCN1C[C@@H](O)C[C@@H](Cc1ccccc1)C(=O)N[C@H]1c2ccccc2C[C@H]1O | – | 45.1% | 16.8% | 60.8%
CC(C)(C)NC(=O)[C@@H]1CN(Cc2cccnc2)CCN1C[C@@H](O)C[C@@H](Cc1ccccc1)C(=O)N[C@H]1c2ccccc2C[C@H]1O | 3.5 µM | 91.2% | 71.8% | 95.4%

Continued, in another order:

Ki [4] | Structure (SMILES) | inhibition [1] | inhibition [2] | inhibition [3]
> 20 µM | CC(C)CN(C[C@@H](O)[C@H](Cc1ccccc1)NC(=O)O[C@H]1CCOC1)S(=O)(=O)c1ccc(N)cc1 | – | – | –
> 20 µM | Cc1c(O)cccc1C(=O)N[C@@H](CSc1ccccc1)[C@H](O)CN1C[C@H]2CCCC[C@H]2C[C@H]1C(=O)NC(C)(C)C | – | – | –
> 20 µM | CC(C)(C)NC(=O)[C@@H]1C[C@@H]2CCCC[C@@H]2CN1C[C@@H](O)[C@H](Cc1ccccc1)NC(=O)[C@H](CC(N)=O)NC(=O)c1ccc2ccccc2n1 | – | – | –
